Experimental data: ChEMBL document CHEMBL1121713, “Synthesis and antiinflammatory activity of metabolites of piroxicam” (1981)
Calls of active or inactive are those of the source. No cut-off for these calls is given here.

Columns and labels:
Rattus norvegicus [1] = test: Antiinflammatory activity of compound expressed as percentage inhibition of carrageenan edema 4 hr after an oral dose of 33 mg/kg.; type: functional
Summary of the method: (§1)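 Rat carrageenan paw edema, subplantar carrageenan injection, per Winter et al. Oral dosing in water with 4% polyethylene glycol and 0.2% Tween 80, dilute NaOH added as needed to dissolve. Six rats per treated group, eight per vehicle-only or phenylbutazone group, run concurrently. Read-out is mean % inhibition of edema 4 h after the dose versus vehicle controls.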

Rattus norvegicus [2] = test: Antiinflammatory activity of compound expressed as percentage inhibition of carrageenan edema 4 hr after an oral dose of 10 mg/kg.; type: functional; summary of the method: as §1
Rattus norvegicus [3] = test: Antiinflammatory activity of compound expressed as percentage inhibition of carrageenan edema 4 hr after an oral dose of 10 mg/kg; Not available; type: functional, organism-based; set-up: dose 10 mg/kg; summary of the method: as §1

Row | SMILES | inhibition in vivo at 33 mg/kg (Rattus norvegicus [1]) | inhibition in vivo at 10 mg/kg (Rattus norvegicus [2]) | inhibition (Rattus norvegicus [3])
1 | CN1c2c(n3ccccc3nc2=O)-c2ccccc2S1(=O)=O | 46% | 38% | –
2 | CN1C(C(=O)Nc2ccc(O)cn2)=C(O)c2ccccc2S1(=O)=O [HYDROXY PIROXICAM METABOLITE] | 17% | 15% | –
3 | CN1C(C(=O)Nc2cccc(O)n2)=C(O)c2ccccc2S1(=O)=O | 40% | 31% | –
4 | CN1CC(=O)c2ccccc2S1(=O)=O | 8% | – | inactive
5 | CN1C(=O)c2ccccc2S1(=O)=O | 12% | – | –
6 | CCCCC1C(=O)N(c2ccccc2)N(c2ccccc2)C1=O [PHENYLBUTAZONE] | 50% | 35% | –
7 | CN1C(C(=O)Nc2ncccc2O)=C(O)c2ccccc2S1(=O)=O | 41% | 13% | –
8 | O=C1NS(=O)(=O)c2ccccc21 [SACCHARIN] | 0% | – | –
9 | CN1C(C(=O)O)=C(O)c2ccccc2S1(=O)=O | 0% | – | –
10 | CN1C(C(=O)Nc2ccccn2)=C(O)c2ccccc2S1(=O)=O [PIROXICAM] | 75% | 67% | –
11 | CN1C(C(=O)Nc2cc(O)ccn2)=C(O)c2ccccc2S1(=O)=O | 24% | 10% | –
